In ChEMBL document CHEMBL4219260, “Investigation of chemical reactivity of 2-alkoxy-1,4-naphthoquinones and their anticancer activity” (Bioorg Med Chem Lett, 2018):

Tests used:
Assay type in all cases: functional, cell-based
T47D = experiment: Antiproliferative activity against human T47D cells after 72 hrs by CellTiter-Glo assay
In short: (§1)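 Cells from ATCC, checked mycoplasma-free by PCR, grown in RPMI with 10% FBS, 1% penicillin/streptomycin and 2 mM L-glutamine. Seeded and incubated 24 h, then exposed to 0.3, 1, 3 and 10 μM for 72 h. Viability was read by CellTiter-Glo relative to 0.1% DMSO vehicle. IC50 came from standard curve analysis, with doxorubicin as positive control. Three independent experiments, each in triplicate.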

K562 = experiment: Antiproliferative activity against human K562 cells after 72 hrs by CellTiter-Glo assay; conditions: K562, 72 h; in short: as §1
COLO 205 = experiment: Antiproliferative activity against human COLO205 cells after 72 hrs by CellTiter-Glo assay; conditions: COLO 205, 72 h; in short: as §1

| SMILES | IC50 (T47D) [µM] | IC50 (K562) [µM] | IC50 (COLO 205) [µM] |
| --- | --- | --- | --- |
| O=C1C(O)=CC(=O)c2c(O)cccc21 | > 10 | > 10 | > 10 |
| COC1=CC(=O)c2cccc(O)c2C1=O | > 10 | > 10 | > 10 |
| NC(=O)COC1=CC(=O)c2c(O)cccc2C1=O | 1.7 | 0.9 | 0.7 |
| COC(=O)COC1=CC(=O)c2ccccc2C1=O | > 10 | > 10 | > 10 |
| COC1=CC(=O)c2c(OC)cccc2C1=O | > 10 | > 10 | > 10 |
| O=C(O)COC1=CC(=O)c2c(O)cccc2C1=O | > 10 | > 10 | > 10 |
| CN(C)C(=O)COC1=CC(=O)c2c(O)cccc2C1=O | 1 | 1.2 | 1.7 |
| COC(=O)COC1=CC(=O)c2c(O)cccc2C1=O | 2.2 | 1.3 | 1.9 |
| COC1=CC(=O)c2c(O)cccc2C1=O | 2 | 1.4 | 2.3 |
| O=C1C=C(O)C(=O)c2c(O)cccc21 | > 10 | > 10 | > 10 |
